Experimental data as given in ChEMBL document CHEMBL1938334, “Quinoline tricyclic derivatives. Design, synthesis and evaluation of the antiviral activity of three new classes of RNA-dependent RNA polymerase inhibitors” (Bioorg Med Chem, 2011).

How the values were obtained:
[1] = Antiviral activity against Vaccinia virus Lister Elstree infected in african green monkey Vero 76 cells assessed as reduction of virus-induced plaque formation after 3 days using crystal violet staining; type: functional, cell-based; conditions: 72 h
[2] = system: Yellow fever virus; experiment: Antiviral activity against Yellow fever virus 17D Stamaril Pasteur J07B01 infected in hamster BHK21 cells assessed as inhibition of virus-induced cytopathogenicity after 3 to 4 days by MTT assay; type: functional, cell-based; conditions: Stamaril Pasteur J07B01, BHK-21
In short: (§1)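 Host cells were seeded in 96-well plates at 3×10^4 cells/well (MDBK) or 5×10^4 cells/well (BHK-21) and grown to confluent monolayers overnight. They were infected at m.o.i. 0.01 in maintenance MEM with 0.5% inactivated FBS. Serial compound dilutions were added after 1 h. Viability was read by MTT after 3–4 days at 37 °C. EC50 was taken by linear regression against untreated controls. Mean of three determinations.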

[3] = system: Human orthopneumovirus; experiment: Antiviral activity against Human respiratory syncytial virus A2 infected in african green monkey Vero 76 cells assessed as reduction of virus-induced plaque formation after 5 days using crystal violet staining; type: functional, organism-based; conditions: 120 h
[4] = system: Poliovirus 1; experiment: Antiviral activity against Human poliovirus 1 strain Sabin Chat infected in african green monkey Vero 76 cells assessed as virus-induced reduction of plaque formation after 2 days using crystal violet staining; type: functional, cell-based; conditions: Enterovirus C, 48 h
[5] = system: Reovirus sp.; experiment: Antiviral activity against Reovirus type-1 3651 infected in hamster BHK21 cells assessed as inhibition of virus-induced cytopathogenicity after 3 to 4 days by MTT assay; type: functional, organism-based; conditions: Reovirus sp., 3651, BHK-21; in short: as §1
[6] = system: Human alphaherpesvirus 1; experiment: Antiviral activity against Human herpesvirus 1 strain KOS infected in african green monkey Vero 76 cells assessed as reduction of virus-induced plaque formation after 3 days using crystal violet staining; type: functional, organism-based; conditions: Human alphaherpesvirus 1, KOS, 72 h
[7] = system: Vesicular stomatitis Indiana virus; experiment: Antiviral activity against clinical isolate Vesicular stomatitis Indiana virus infected in african green monkey Vero 76 cells assessed as reduction of virus-induced plaque formation after 2 days using crystal violet staining; type: functional, organism-based; conditions: 48 h
[8] = system: Coxsackievirus B5; experiment: Antiviral activity against Human coxsackievirus B5 Ohio-1 infected in african green monkey Vero 76 cells assessed as reduction of virus-induced plaque formation after 3 days using crystal violet staining; type: functional, organism-based; conditions: Enterovirus B, Ohio-1, Vero, 72 h
[9] = system: Human immunodeficiency virus 1; experiment: Antiviral activity against HIV1 3B infected in human MT4 cells assessed as inhibition of virus-induced cytopathogenicity after 4 days by MTT assay; type: functional, organism-based; conditions: Human immunodeficiency virus 1, 3B, MT4, 96 h
In short: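 MT-4 cells (1×10^4 per well) were infected with HIV-1 IIIB at 100 CCID50, m.o.i. 0.01, together with serial compound dilutions. Viability was read by MTT after 4 days at 37 °C. EC50 was taken by linear regression versus untreated controls. Mean of three determinations.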

[10] = Antiviral activity against Bovine viral diarrhea virus 1-NADL infected in MDBK cells assessed as inhibition of virus-induced cytopathogenicity after 3 to 4 days by MTT assay; type: functional, cell-based; conditions: Bovine viral diarrhea virus isolates and strains; in short: as §1
[11] = Cytotoxicity against BHK21 cells after 48 to 96 hrs by MTT assay; type: cell-based, Mesocricetus auratus, BHK-21; conditions: hamster
In short: (§2)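 MDBK seeded at 6×10^5 and BHK at 1×10^6 cells/mL in MEM-Earle's with L-glutamine, 1 mM pyruvate, kanamycin, plus 10% horse serum (MDBK) or 10% FBS (BHK). Cells were grown at 37 °C, 5% CO2 with serial compound dilutions (DMSO stocks diluted in medium). Viability by MTT after 48–96 h. CC50 was taken by linear regression versus untreated controls; three independent determinations.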

[12] = Cytotoxicity against human MT4 cells after 96 hrs by MTT assay; type: cell-based
In short: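 Exponentially growing MT-4 cells seeded at 1×10^5 cells/mL in RPMI-1640 with 10% FBS, penicillin and streptomycin. Incubated with serial compound dilutions at 37 °C, 5% CO2 for 96 h; viability by MTT. CC50 by linear regression relative to untreated controls; mean of three independent determinations.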

[13] = Cytotoxicity against MDBK cells after 48 to 96 hrs by MTT assay; type: cell-based, Bos taurus; conditions: cattle; in short: as §2
[14] = Cytotoxicity against african green monkey Vero 76 cells after 48 to 96 hrs by crystal violet staining; type: cell-based; conditions: chlorocebus sabaeus
In short: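 Vero-76 cells were seeded at 4×10^5 cells/mL in D-MEM with L-glutamine, kanamycin and 10% FBS, then exposed to serial compound dilutions at 37 °C, 5% CO2 for 48–96 h. Viability was read by crystal violet staining. 50% cytotoxic concentration by linear regression relative to untreated controls; mean of three independent determinations.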

Compound | EC50 [1] | EC50 [2] | EC50 [3] | EC50 [4] | EC50 [5] | EC50 [6] | EC50 [7] | EC50 [8] | EC50 [9] | EC50 [10] | CC50 [11] | CC50 at 96 h [12] | CC50 [13] | CC50 [14]
N#CCn1nnc2c(Cl)c3ncccc3cc21 | > 100 µM | > 100 µM | > 100 µM | > 100 µM | > 100 µM | 51 µM | > 100 µM | > 100 µM | > 62 µM | 23 µM | > 100 µM | 62 µM | > 100 µM | > 100 µM
c1ccc(-c2ccc(-c3nc4cc5cccnc5cc4[nH]3)cc2)cc1 | > 80 µM | > 20 µM | > 80 µM | > 80 µM | > 20 µM | > 80 µM | > 80 µM | 3 µM | > 8 µM | 60 µM | 20 µM | 8 µM | ≥ 100 µM | 80 µM
CCOC(=O)C(C)c1nc2cc3cccnc3c(Cl)c2[nH]c1=O (stereo unspecified) | > 100 µM | > 100 µM | > 100 µM | ≥ 100 µM | > 100 µM | ≥ 100 µM | ≥ 100 µM | > 100 µM | > 59 µM | 19 µM | > 100 µM | 59 µM | > 100 µM | > 100 µM
O=C(CCl)Cn1nnc2c(Cl)c3ncccc3cc21 | > 100 µM | > 85 µM | > 100 µM | > 100 µM | > 85 µM | > 100 µM | > 100 µM | > 100 µM | > 21 µM | > 53 µM | 85 µM | 21 µM | 53 µM | > 100 µM
CCOC(=O)C(C)c1nc2c(Cl)c3ncccc3cc2[nH]c1=O (stereo unspecified) | > 100 µM | 50 µM | 62 µM | > 100 µM | > 75 µM | > 100 µM | > 100 µM | > 100 µM | > 11 µM | 10 µM | 75 µM | 11 µM | > 100 µM | > 100 µM
Clc1ccc(-c2nc3cc4cccnc4cc3[nH]2)cc1Cl | > 100 µM | > 100 µM | > 100 µM | > 100 µM | > 100 µM | > 100 µM | > 100 µM | > 100 µM | > 100 µM | > 100 µM | > 100 µM | > 100 µM | > 100 µM | > 100 µM
Clc1c2ncccc2cc2nc(-c3ccccc3)c(-c3ccccc3)nc12 | > 100 µM | > 100 µM | > 100 µM | > 100 µM | > 100 µM | > 100 µM | > 100 µM | > 100 µM | > 100 µM | > 100 µM | > 100 µM | > 100 µM | > 100 µM | > 100 µM
c1cnc2cc3[nH]nnc3cc2c1 | > 100 µM | > 100 µM | > 100 µM | > 100 µM | > 100 µM | > 100 µM | > 100 µM | > 100 µM | > 40 µM | > 100 µM | > 100 µM | 40 µM | > 100 µM | > 100 µM
Clc1c2ncccc2cc2nccnc12 | 57 µM | > 70 µM | > 90 µM | > 90 µM | > 70 µM | 90 µM | > 90 µM | 50 µM | > 82 µM | > 6.5 µM | 70 µM | 82 µM | 6.5 µM | 90 µM
c1ccc(-c2nc3cc4cccnc4cc3[nH]2)cc1 | > 100 µM | > 40 µM | > 100 µM | 37 µM | 13 µM | > 100 µM | > 100 µM | 19 µM | > 28 µM | 10 µM | 40 µM | 28 µM | 80 µM | > 100 µM
CC(=O)Nc1ccc(-c2nc3cc4cccnc4c(Cl)c3[nH]2)cc1 | > 100 µM | > 100 µM | > 100 µM | > 100 µM | 51 µM | > 100 µM | > 100 µM | > 100 µM | > 100 µM | 11 µM | > 100 µM | > 100 µM | > 100 µM | > 100 µM
CC(C)c1nc2c(Cl)c3ncccc3cc2[nH]c1=O | > 100 µM | > 100 µM | > 100 µM | > 100 µM | > 100 µM | > 100 µM | > 100 µM | > 100 µM | > 100 µM | 100 µM | > 100 µM | 100 µM | > 100 µM | > 100 µM
CC(C)c1nc2cc3cccnc3c(Cl)c2[nH]c1=O | > 100 µM | > 100 µM | 38 µM | > 100 µM | 47 µM | > 100 µM | 62 µM | > 100 µM | > 48 µM | 5 µM | > 100 µM | 48 µM | 100 µM | > 100 µM
Clc1c2ncccc2cc2nn[nH]c12 | > 100 µM | > 100 µM | > 100 µM | > 100 µM | > 100 µM | > 100 µM | > 100 µM | > 100 µM | > 100 µM | > 100 µM | > 100 µM | > 100 µM | > 100 µM | > 100 µM
Clc1c2ncccc2cc2nc(C3CCCCC3)[nH]c12 | ≥ 100 µM | > 26 µM | > 100 µM | 80 µM | > 26 µM | > 100 µM | ≥ 100 µM | 43 µM | > 57 µM | 19 µM | 26 µM | 57 µM | 73 µM | > 100 µM
N#CCn1nnc2cc3cccnc3c(Cl)c21 | > 100 µM | > 100 µM | > 100 µM | > 100 µM | > 100 µM | > 100 µM | > 100 µM | > 100 µM | > 100 µM | 100 µM | > 100 µM | 100 µM | > 100 µM | > 100 µM
O=C(CCl)Cn1nnc2cc3cccnc3c(Cl)c21 | > 100 µM | > 65 µM | > 100 µM | > 100 µM | > 65 µM | > 100 µM | > 100 µM | > 100 µM | > 23 µM | > 21 µM | 65 µM | 23 µM | 21 µM | > 100 µM
Oc1ccnc2c(Cl)c3[nH]nnc3cc12 | > 100 µM | > 100 µM | > 100 µM | > 100 µM | ≥ 100 µM | > 100 µM | > 100 µM | > 100 µM | > 100 µM | > 100 µM | > 100 µM | > 100 µM | > 100 µM | > 100 µM
Clc1c2ncccc2cc2ncc(-c3ccccc3)nc12 | > 100 µM | > 100 µM | > 100 µM | > 100 µM | > 100 µM | > 100 µM | > 100 µM | > 100 µM | > 100 µM | 18 µM | > 100 µM | > 100 µM | > 100 µM | > 100 µM
